MrgX1 ag = agonists of human MrgX1 receptor; MrgX1-HEK293 cells, Fluo-4 calcium fluorescence, agonist mode; stronger effect = higher value; hit rate 0.44% among 310,000; Q96LB2; B-score at 10 µM;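 active means calcium response B-score plate-corrected fluorescence ratio at least 3 library SD, with starting fluorescence B-score inside 5 SD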
Target sequence (Q96LB2 whole entry, looked up): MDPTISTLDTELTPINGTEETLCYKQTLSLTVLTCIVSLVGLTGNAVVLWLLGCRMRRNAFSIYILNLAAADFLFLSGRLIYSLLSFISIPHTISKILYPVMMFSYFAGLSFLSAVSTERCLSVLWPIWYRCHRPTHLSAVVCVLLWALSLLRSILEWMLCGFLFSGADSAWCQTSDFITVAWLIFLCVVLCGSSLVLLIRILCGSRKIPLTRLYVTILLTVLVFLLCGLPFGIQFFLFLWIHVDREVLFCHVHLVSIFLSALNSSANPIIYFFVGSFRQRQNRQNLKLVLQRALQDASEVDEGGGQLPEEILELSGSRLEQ
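Assay system: stable human MrgX1 HEK293 cell line. Quantity: 15,000 cells per well. Schedule: cells plated overnight, dye loaded 0.5 h 37 °C, 0.5 h room temperature. Detection: Fluo-4 NW calcium-flux fluorescence, kinetic read. Read-out basis: peak-minus-minimum fluorescence over baseline, converted to B scores. Control set: positive and negative control wells on each plate.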
MrgX1 PAM = human MrgX1 positive allosteric modulation, primary screen | MrgX1-HEK293, Fluo-4 calcium flux, FDSS; stronger effect = higher value | B-score at 10 µM | hit rate 0.63% among 310,000;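 active means plate-corrected calcium response at least 3 library SD above typical, normal starting fluorescence, not activating the receptor alone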;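 further: compound read alongside a low EC10 to EC30 dose of BAM8-22 agonist; peak minus trough fluorescence over baseline measured at the second addition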
RGS4 act = potentiators or activators of RGS4. HEK293 M3R/inducible RGS4, carbachol calcium flux Fluo4; stronger effect = lower value. B-score at 10 µM. hit rate 0.92% among 310,000. AID 463111;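 active means B-score of the integrated calcium signal more than 4 SD below the library mean, with starting fluorescence not abnormally high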;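 further: negative B-score means reduced calcium response which marks RGS4 activation or potentiation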
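Detection: kinetic calcium fluorescence imaging with Fluo4-AM dye, 2 µM / Material: HEK293 cells with stable M3R and inducible RGS4 / Schedule: recording 10 s baseline at 1 Hz, 100 s post-agonist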
RGS4 inh = human RGS4 inhibition | hit rate 0.45% among 310,000 | HEK293 M3R/RGS4 inducible, Fluo-4 calcium flux; stronger effect = higher value; triggered by carbachol at its EC20 | AID 463165 | P49798 | B-score at 10 µM;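 active means B-score, a plate-corrected calcium signal, over three deviations above library mean, with baseline fluorescence within five deviations of library mean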;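 further: RGS4 expression induced by doxycycline in cells with stable M3 receptor; B-score is computed from the integrated fluorescence ratio over baseline after carbachol; higher B-score means a larger calcium signal and so more RGS4 inhibition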
Target sequence (P49798 whole entry, looked up): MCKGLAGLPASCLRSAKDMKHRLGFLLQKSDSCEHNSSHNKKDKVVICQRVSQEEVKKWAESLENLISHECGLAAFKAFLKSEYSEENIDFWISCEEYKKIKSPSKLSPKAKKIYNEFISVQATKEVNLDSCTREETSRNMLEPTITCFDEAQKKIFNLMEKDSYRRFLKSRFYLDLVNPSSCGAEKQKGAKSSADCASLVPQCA
MrgX1 antagonist = human MrgX1 receptor antagonism, primary screen; Q96LB2; AID 588676; B-score at 10 µM; MRGX1-HEK293 calcium flux, Fluo-4, BAM8-22 antagonism; stronger effect = lower value; hit rate 1.3% among 310,000;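 active means calcium-response B-score plate-corrected more than 3 library SD below zero, starting fluorescence within 5 deviations, no agonist response on first addition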;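 further: peak minus trough fluorescence over baseline after final BAM8-22 challenge near maximal dose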
A number is an active result; – = inactive; · = no result shown. A selection: hits, their analogues and other compounds. The true share with any hit is near 3.5%.

SMILES | MrgX1 ag | MrgX1 PAM | RGS4 act | RGS4 inh | MrgX1 antagonist
CC[C@@]1(c2ccccc2)C(=O)N(C(=O)OC)N1C(=O)OC | – | – | – | – | -8.6
CCCc1cc(-c2n[nH]c(=S)n2CC(C)C)cs1 | – | – | – | – | –
O=S(=O)(Nc1cc(F)ccc1F)c1cccc2nonc12 | – | – | – | – | –
O=C1NC(=Nc2ccccc2Cl)S/C1=C\c1cc([N+](=O)[O-])ccc1O | – | – | – | – | –
Cc1nnc(SC(=O)N2c3ccccc3Sc3ccccc32)s1 | – | – | -7 | – | –
COC(=O)c1c(NC(=O)Cn2cnc([N+](=O)[O-])n2)sc2c1CCC(C)C2 (stereo not given) | – | – | -7.6 | – | –
CC(C)(Oc1ccc(Cl)cc1)C(=O)NC1CCN(Cc2ccccc2)CC1 | – | – | -7.03 | – | –
O=C(NCC1CCN(Cc2ccc(Cl)cc2)CC1)C1CCCN(c2ncnc3c2nc2n3CCCCC2)C1 (stereo not given) | – | – | -7.2 | – | –
COCCCN=C1NN=C(c2cc(C)n(Cc3ccco3)c2C)CS1 | – | 10 | – | – | –
O=C1/C(=C/c2ccccn2)SC(=S)N1NS(=O)(=O)c1ccccc1 | – | 8.9 | – | – | -5.3
O=[N+]([O-])c1cc(-c2nnc(Nc3ccc(O)cc3)c3ccccc23)ccc1N1CCOCC1 | – | – | – | – | -4.73
Fc1ccc(Cn2c(SCc3ccc(F)c(F)c3)nnc2C(F)(F)F)cc1 | – | – | -8.54 | – | –
CCOc1ccc(/C=N/OCC(=O)NCc2ccc3c(c2)OCO3)cc1OC | – | – | – | – | -5.9
CCOc1ccc(NC2=C(OC)C(=O)c3ccccc3C2=O)cc1 | – | 7.35 | – | – | –
COc1ccc(N2CCN(C(=O)Cc3csc(NC(=O)Nc4ccccc4OC)n3)CC2)cc1 | – | – | – | – | –
COc1ccnc(CSC(N)=Nc2ccccc2OC)c1 | – | – | – | – | –
CCOC(=O)c1c(S(=O)(=O)NCC(=O)N2CCN(c3ccc(OC)cc3)CC2)c(C)n(C)c1C | – | – | – | – | –
Cc1onc(-c2c(Cl)cccc2Cl)c1C(=O)NN1CCCCCC1 | – | – | -8.44 | – | –
COc1ccc(Cl)cc1N1C(=O)CN(Cc2cc(OC)c(OC)c(OC)c2)C1=S | – | – | – | – | –
CCOc1ccc(C(C(=O)NCC2CCCO2)N(Cc2cccs2)C(=O)c2snc(C(N)=O)c2N)cc1 (stereo not given) | – | – | – | – | –
Cc1ccc(CSC2=NCCN2C(=O)c2ccc([N+](=O)[O-])cc2)cc1 | – | – | – | – | –
C(=Nc1cccc2c(N=Cc3ccco3)cccc12)c1ccco1 | 39 | – | – | – | –
COC(C)(C)[C@]12CC(O)(c3ccccc3)ON1[C@H]1CCCCC1N2O (stereo not given in full) | – | – | – | – | –
CC(C)[C@H](NS(=O)(=O)c1ccccc1)C(=O)OCC(=O)Nc1ccccc1Sc1ccccc1 | – | – | – | – | -6.4
CSc1ccc(C2C(C(=O)c3ccco3)=C(O)C(=O)N2c2nnc(SC)s2)cc1 (stereo not given) | – | – | – | – | -5.4
SMILES | MrgX1 ag | MrgX1 PAM | RGS4 act | RGS4 inh | MrgX1 antagonist
Cc1cc(NCc2ccccc2)n2ncc(-c3ccccc3)c2n1 | – | – | -8.73 | – | –
CCOC(=O)COn1c(-c2cccc(Cl)c2)nc2ccc([N+](=O)[O-])cc21 | – | – | – | – | -6.23
COc1ccc(OC)c(NC(=O)c2sc3nc(Cc4ccccc4)cc(C(F)(F)F)c3c2N)c1 | – | – | – | – | –
CCc1ccc(C(=O)COC(=O)c2n[nH]c3ccccc23)cc1 | – | – | – | – | –
Cc1ccc(S(=O)(=O)/N=C2/NC(=O)/C(=C/c3cc([N+](=O)[O-])ccc3O)S2)cc1 | – | – | -7.8 | – | –
CCOC(=O)NN1C(=O)c2ccccc2NC1c1ccccc1 (stereo not given) | – | – | – | – | -4.5
CCc1ccccc1NC(=S)N1N=CCC1c1ccccc1 (stereo not given) | 37 | – | – | – | –
COc1cc(/C=N/NC(=O)c2cc3c(ccc4ccccc43)o2)cc(OC)c1O | – | – | -7.3 | – | –
Cc1ccc(-n2nc(C)c3c(C)c(CCC(=O)Nc4ccc(CN5CCCC5)cc4)c(C)nc32)cc1 | – | – | -7.1 | – | –
CC(C)NC(=O)c1ccc(C(C)C)cc1 | – | – | – | – | –
CC(=O)NC1C(=O)N=C(SC(C)C(=O)Nc2cccc(Cl)c2)NC1=O (stereo not given) | – | – | – | – | –
Cc1ccc(S(=O)(=O)CCC(=O)OCC(=O)c2cc(C)ccc2C)cc1 | – | – | – | – | –
CC1(c2nnc(-c3ccc(Cl)cc3)o2)CC(c2cccc(Cl)c2)=NO1 (stereo not given) | – | – | – | – | -5.9
COc1ccccc1C(=O)NNC(=S)NC(=O)c1ccco1 | 50 | – | – | – | –
Cc1cccc(C)c1OCC(=O)Nc1ccccc1N1CCCCC1 | – | 7.36 | – | – | –
CN1CCN(Cc2ccc(Sc3ccc(Cl)cc3)c([N+](=O)[O-])c2)CC1 | – | – | -8.3 | – | –
Cc1cc(OC(=O)c2ccccc2[N+](=O)[O-])c([N+](=O)[O-])c(=O)[nH]1 | – | – | – | – | –
CCOC(=O)Cc1csc(NC(=O)Nc2cccc(OC)c2)n1 | – | – | – | – | –
CCCCOc1ccc(C(=O)NNC(=O)C2C3C=CC(C3)C2C(=O)O)cc1 (stereo not given) | – | – | – | – | –
COc1ccc(C(=O)CSC#N)cc1OC | 35 | – | – | – | –
Cc1c(Cl)c([N+](=O)[O-])nn1CC(=O)N1CCN(Cc2ccccc2)CC1 | – | – | – | – | –
COc1ccc(NS(=O)(=O)c2cc(-c3cnc(C4CC4)o3)ccc2C)cc1 | – | – | – | – | –
COC(=O)C1=C(C)N(Cc2ccco2)C(=O)/C1=C\c1ccc([N+](=O)[O-])cc1 | 28 | – | – | – | –
Cc1ccccc1OCC(=O)NCCCNC(=O)c1ccncc1 | – | – | – | – | –
O=C(c1ccco1)N1CCN(Cc2csc(-c3ccccc3Cl)n2)CC1 | – | – | – | – | –
CCN1CCN(c2nn3c(=O)c4ccccc4nc3c3ccccc23)CC1 | – | – | -8.6 | – | –
O=c1cc(N2CCCCC2)c(-c2ccccc2)nn1Cc1ccc(Cl)cc1Cl | – | – | -8.7 | – | –
O=[N+]([O-])c1ccc(N/N=C/c2cn(-c3ccccc3)nc2-c2ccccc2)cc1 | – | – | – | – | -4.5
CCS(=O)(=O)C1=NN2C(=N)/C(=C\c3ccc(OS(=O)(=O)c4ccccc4)cc3)C(=O)N=C2S1 | – | 7.2 | – | – | –
C#CCOCCOCCOCCNc1nc(N2CCN(C(=O)CCCCCCCCCCNC(=O)[C@H]([C@@H](C)CC)n3cc(CCCCCN)nn3)CC2)nc(N2CCN(C(=O)CCCCCCCCCCNC(=O)[C@H]([C@@H](C)CC)n3cc(CCCCN=C(N)N)nn3)CC2)n1 | 80.6 | – | · | · | –
